The values below come from publication PMC8172216 (Pharmaceutical Biology, 2021).

A short description of data set [1]: Pharmacokinetics of saponins in rat plasma after oral gavage of raw. The data set is classed as in vivo, Sprague–Dawley rats. The following applies: for AUC0–t: SD rats, oral administration of SPN extract 1.0 g/kg; for AUC(0-t) / AUC(0-inf) / Cmax / Tmax / half-life: male, Sprague-Dawley, rat, plasma, po, 1 g/kg, oral gavage of raw P. notoginseng aqueous extract 1 g/kg, n = 6, mean ± SD; for AUC(0-t): AUC0–t; for AUC(0-t) / AUC(0-inf) / Cmax / Tmax: male SD rats; for AUC(0-inf): AUC0–∞; for half-life: t1/2, male SD rats; for time in which the maximum plasma concentration was achieved: after oral administration of RPN or SPN aqueous extract. A digest of the protocol:
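Male SD rats (200–250 g, n = 6/group) were acclimatised for 7 d and fasted overnight with water. They received a single oral gavage of aqueous extract at 1 g/kg (5 mL/kg). Heparinized orbital blood was taken pre-dose and at 5 min to 48 h, then centrifuged and stored at −40 °C. Plasma was methanol-precipitated with theophylline internal standard and analysed by MRM. Cmax and Tmax were read directly; AUC and t1/2 were non-compartmental; results are mean ± SD.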

For data set [2] the following is noted: ref Ma et al. [2021]; cited from earlier work.

Take `CC(C)=CCC[C@](C)(O[C@@H]1O[C@H](CO[C@@H]2O[C@H](CO)[C@@H](O)[C@H](O)[C@H]2O)[C@@H](O)[C@H](O)[C@H]1O)[C@H]1CC[C@]2(C)[C@@H]1[C@H](O)C[C@@H]1[C@@]3(C)CC[C@H](O[C@@H]4O[C@H](CO)[C@@H](O)[C@H](O)[C@H]4O[C@@H]4O[C@H](CO)[C@@H](O)[C@H](O)[C@H]4O)C(C)(C)[C@@H]3CC[C@]12C` [Rb1, ginsenoside Rb1]: in data set [1], the “AUC0–t” value worked out at 5094.06 ± 1453.14 ng/h/mL; the AUC(0-t) (as a rule, exposure summed from dosing to a finite time, without extrapolation to infinity) came out at 15100 ± 2380 ng·h/mL; the AUC(0-inf) (in general, total exposure, with the tail of the curve extrapolated) was 15200 ± 2440 ng·h/mL; the concentration peaked (Cmax) at 997 ± 144 ng/mL. For the same compound, in data set [1], the time to peak (Tmax) (as a rule, the time at which the peak concentration occurs) came to 8.67 ± 1.63 h and the half-life (usually the time needed for the level to fall by half in the phase considered) is 9.58 ± 1.11 h.
Regarding `CC(C)=CC/C=C(\C)[C@H]1CC[C@]2(C)[C@@H]1[C@H](O)C[C@@H]1[C@@]3(C)CC[C@H](O[C@@H]4O[C@H](CO)[C@@H](O)[C@H](O)[C@H]4O[C@@H]4O[C@H](CO)[C@@H](O)[C@H](O)[C@H]4O)C(C)(C)[C@@H]3CC[C@]12C` [Rg5, ginsenoside Rg5], in data set [1] (after oral administration of P. notoginseng extracts, rats, listed as GRg5), the “detection in rat plasma” value was “could not be detected”. In addition, the bioavailability (as a rule, the share of a dose that reaches the circulation, judged against a reference dose that is usually intravenous) in data set [2] is given as 0.67%.
Consider `CC(C)=CCC[C@](C)(O[C@@H]1O[C@H](CO)[C@@H](O)[C@H](O)[C@H]1O)[C@H]1CC[C@]2(C)[C@@H]1[C@H](O)C[C@@H]1[C@@]3(C)CC[C@H](O[C@@H]4O[C@H](CO)[C@@H](O)[C@H](O)[C@H]4O[C@@H]4O[C@H](CO)[C@@H](O)[C@H](O)[C@H]4O)C(C)(C)[C@@H]3CC[C@]12C` [Rd, ginsenoside Rd], for which, in data set [1], the “AUC0–t” value is on record as 1396.89 ± 595.14 ng/h/mL, the AUC(0-t) turned out to be 3630 ± 569 ng·h/mL, the total exposure AUC(0-inf) is 4170 ± 733 ng·h/mL and the Cmax (usually the maximum level reached in the sampled fluid or tissue) stood at 164 ± 28.8 ng/mL. Also, in data set [1], the Tmax turned out to be 8.67 ± 2.73 h and the half-life is 13.9 ± 1.71 h.
As for `CC(C)=CCC[C@](C)(O[C@@H]1O[C@H](CO)[C@@H](O)[C@H](O)[C@H]1O)[C@H]1CC[C@]2(C)[C@@H]1[C@H](O)C[C@@H]1[C@@]3(C)CC[C@H](O)C(C)(C)[C@@H]3[C@@H](O[C@@H]3O[C@H](CO)[C@@H](O)[C@H](O)[C@H]3O[C@@H]3O[C@@H](C)[C@H](O)[C@@H](O)[C@H]3O)C[C@]12C` [Re, ginsenoside Re], the “time in which the maximum plasma concentration was achieved” value in data set [1] (rats) was at most 1.63 h. Further, in data set [1], the AUC(0-t) came to 87.7 ± 20.7 ng·h/mL, the AUC(0-inf) turned out to be 91.7 ± 19.7 ng·h/mL, the Cmax is 28.1 ± 13.1 ng/mL and the Tmax turned out to be 1.24 ± 0.49 h. This compound also showed a half-life in data set [1] of 3.16 ± 1.73 h. For the same compound, in data set [1] (oral dose of raw and steamed P. notoginseng aqueous extracts, rats), the “AUC0–t and Cmax, steamed versus raw group” value was “no significantly difference”.
`CC(C)=CCC[C@](C)(O[C@@H]1O[C@H](CO)[C@@H](O)[C@H](O)[C@H]1O)[C@H]1CC[C@]2(C)[C@@H]1[C@H](O)C[C@@H]1[C@@]3(C)CC[C@H](O)C(C)(C)[C@@H]3[C@@H](O[C@@H]3O[C@H](CO)[C@@H](O)[C@H](O)[C@H]3O)C[C@]12C` [Rg1, ginsenoside Rg1]: in data set [1], the “AUC0–t” value was 176.63 ± 42.49 ng/h/mL, the exposure AUC(0-t) amounted to 808 ± 382 ng·h/mL, the AUC(0-inf) was found to be 861 ± 355 ng·h/mL and the concentration peaked (Cmax) at 66.7 ± 32.8 ng/mL. Moreover, in data set [1], the time of peak concentration (Tmax) was 9.33 ± 2.07 h and the half-life was 7.92 ± 6.73 h. In addition, the “time in which the maximum plasma concentration was achieved” value in data set [1] (rats) is given as at most 9.33 h.
